According to PubChem BioAssay:
Active and inactive are the calls of the source.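 How the source made its calls, unless noted: active means inhibition of the reporter signal at or above 50%; inactive means inhibition below 50%.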

Legend:
[1] = inhibitors of TNFa-induced NFkB p65 translocation, primary screen, imaging, HUVEC, MLSMR starter and 10KST1 sets (AID 438;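 active means inhibition above 20% together with a positive visual image hit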;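 further: compound added about 3h40 before a 20 min TNFalpha stimulation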;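 on inhibition: signal is the nuclear over cytoplasmic p65 intensity ratio per well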); settings: HUVEC TNFa-induced p65 nuclear translocation; cell count: measured here: nuclei count (cytotoxicity indicator), at 2.08 µM; inhibition: at 2 µM, stronger effect = higher value, 0% TNFa-plus-vehicle, 100% no-TNFa wells
[2] = reduction of polyQ htt aggregates in cells – imaging, exon1htt(103Q)mCFP cells, high-content imaging, primary screen (AID 483;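 active means visual image review flags a hit and inhibition of aggregation exceeds 20%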;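 further: compound exposure lasted 3 days before fixation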;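 on nuclei count: percent of the per-plate median nuclei count of sample wells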); settings: exon1htt(103Q)mCFP cell line, aggregate imaging, at 2 µM; inhibition of aggregation: stronger effect = higher value; nuclei count: measured here: cell count, toxicity
[3] = endothelial E-selectin expression blockers – imaging, HUVEC, immunofluorescence, MLSMR starter and 10KST1 sets, primary screen (AID 487;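 active means visually confirmed hit in the image check and inhibition above 20%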;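 on inhibition: signal is fraction of cell area covered by stained E-selectin grains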;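 on nuclei count: 100% = median nuclei count of all wells on the same plate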); settings: HUVEC TNFalpha-induced E-selectin immunofluorescence imaging, at 2 µM; inhibition: stronger effect = higher value; nuclei count: measured here: cell number, toxicity
[4] = target: Voltage-gated potassium channel subunit beta-2 (Rattus norvegicus) (UniProt P62483); experiment: inhibitors of rat Kvbeta2 reductase activity – biochemical, NADPH fluorescence, primary screen (AID 622;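 active means fluorescence slope higher than the sample average by over 3 SD, cut at about -0.22 in these data, passing the limit was not always enough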;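 further: slope of raw intensity against log time taken from 70 to 1610 s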); settings: recombinant KvBeta, 4-cyanobenzaldehyde reduction, at 10 µM, stronger effect = higher value
[5] = target: Voltage-gated potassium channel subunit beta-2 (Rattus norvegicus) (UniProt P62483); experiment: enhancers of rat Kvbeta2 NADPH turnover – biochemical, NADPH fluorescence, primary screen (AID 623;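 active means NADPH fluorescence slope more negative than the mean of all samples by about 3 SD, 99.7% confidence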;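 further: fluorescence intensity change per second fitted from 20 to 320 s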); settings: Recombinant KvBeta, NADPH fluorescence decrease slope, 10 min; at 10 µM; stronger effect = lower value
[6] = target: Alpha-2C adrenergic receptor (Homo sapiens) (UniProt P18825); experiment: compounds altering alpha2C-coupled GIRK flux – cell-based, HEK293 alpha2C/GIRK1/2, thallium flux, primary screen (AID 624;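 active means fluorescence slope after compound addition differing from the mean of all screened samples at 99.7% confidence, in either direction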;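 further: slope of fluorescence ratio to pre-addition baseline per second over 15 to 24 s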); settings: thallium flux BTC fluorescence, at 10 µM, actives lie on both sides
[7] = inhibitors of larval lipid processing in zebrafish, primary screen, whole organism, PED6 fluorescence, gall bladder and intestine (AID 686;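 active means a full or partial loss of lipid-probe fluorescence in the fish gall bladder, intestine or both, judged by eye; inactive means no fluorescence loss, or compound toxic to the fish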;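 further: larvae 5 to 7 days old with five fish per well; signal comes from phospholipase A2 cleavage of quenched PED6 carried via bile; overnight exposure to compound and PED6 before scoring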); settings: Zebrafish larvae PED6 lipid processing, fluorescence scoring; screened at 20 µM (by protocol)
How it was run: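 Test system – live zebrafish larvae aged 5-7 days, whole organism · Buffer or medium – E3 fish medium · Reagent – quenched phospholipase substrate PED6, 100 nM final, ingested by larvae · Doses – 20 µM single dose · Incubation – overnight compound and PED6 incubation · Technique – visual fluorescence microscopy scoring of gall bladder, gut · Read-out basis – visual per-well fluorescence inhibition score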

[8] = blockers of RIG-like receptor reporter activation – cell-based, Sendai virus stimulus, luciferase, 10K MLSCN set, TLR/RLR signaling modifier project, primary screen (AID 602276;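 active means inhibition at or above 50% at 10 µM; inactive means inhibition below 50%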;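 further: firefly luciferase from ISG56 promoter only with Renilla not read in this screen; 0% = Sendai virus plus DMSO and 100% = medium plus DMSO without virus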); settings: HEK293 RL24 IRF3 luciferase reporter, at 10 µM, stronger effect = higher value
[9] = TLR3 IRF3 reporter activation blockers – cell-based, poly I:C stimulus, luciferase, 10K MLSCN set, primary screen (AID 602277); settings: HEK293-TLR3 RL24 IRF3 luciferase reporter, at 10 µM, stronger effect = higher value

Sequence of Alpha-2C adrenergic receptor (Homo sapiens) (P18825 whole entry, looked up): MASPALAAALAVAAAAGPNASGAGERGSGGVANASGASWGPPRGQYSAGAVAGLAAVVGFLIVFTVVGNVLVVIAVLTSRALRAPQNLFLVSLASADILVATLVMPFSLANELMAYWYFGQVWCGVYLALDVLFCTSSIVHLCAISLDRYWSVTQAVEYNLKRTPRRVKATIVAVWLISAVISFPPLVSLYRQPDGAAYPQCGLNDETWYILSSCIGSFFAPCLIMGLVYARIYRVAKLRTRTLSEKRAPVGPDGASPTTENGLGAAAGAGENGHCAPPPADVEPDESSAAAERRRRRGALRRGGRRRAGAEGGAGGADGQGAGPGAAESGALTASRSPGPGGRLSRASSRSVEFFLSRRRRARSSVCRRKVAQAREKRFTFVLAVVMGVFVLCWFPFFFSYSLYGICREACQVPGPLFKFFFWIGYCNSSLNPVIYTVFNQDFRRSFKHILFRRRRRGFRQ
Sequence of Voltage-gated potassium channel subunit beta-2 (Rattus norvegicus) (P62483 whole entry, looked up): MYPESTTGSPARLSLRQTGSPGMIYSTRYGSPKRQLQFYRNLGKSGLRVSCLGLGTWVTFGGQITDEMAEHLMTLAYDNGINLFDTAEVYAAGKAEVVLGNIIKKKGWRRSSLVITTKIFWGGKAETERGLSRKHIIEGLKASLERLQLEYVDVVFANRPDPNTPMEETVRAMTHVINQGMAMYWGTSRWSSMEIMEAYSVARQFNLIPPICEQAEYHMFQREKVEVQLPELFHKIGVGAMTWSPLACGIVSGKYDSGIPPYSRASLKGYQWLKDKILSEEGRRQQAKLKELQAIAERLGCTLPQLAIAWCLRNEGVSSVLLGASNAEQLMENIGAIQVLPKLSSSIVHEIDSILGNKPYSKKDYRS

SMILES	cell count [1]	inhibition [1]	inhibition of aggregation [2]	nuclei count [2]	inhibition [3]	nuclei count [3]	fluorescence slope [4]	NADPH fluorescence slope [5]	slope [6]	outcome [7]	inhibition [8]	inhibition [9]
Cc1cn(C2CC3OCC3O2)c(=O)[nH]c1=O (stereo not drawn)	381	2.5% (inactive)	0.6% (inactive)	98.5%	30.5% (inactive)	98.4%	-0.399 (inactive)	1.2e-05 (inactive)	0.00591 (inactive)	inactive	-0.457% (inactive)	5.51% (inactive)
Nc1ccc(S(=O)(=O)c2cccc(N)c2)cc1	655	-8.6% (inactive)	-8.8% (inactive)	81.5%	-2.1% (inactive)	108%	-0.435 (inactive)	-1.3e-05 (inactive)	0.00439 (inactive)	inactive	15.4% (inactive)	15.8% (inactive)
O=C(CN(CC1CCCO1)S(=O)(=O)c1ccc(S(=O)(=O)NC2CC2)cc1)Nc1ccccc1 (stereo not drawn)	502	-15.8% (inactive)	17.8% (inactive)	83.4%	12.1% (inactive)	96.1%	-0.384 (inactive)	-4.7e-05 (inactive)	0.00436 (inactive)	inactive	7.42% (inactive)	7.34% (inactive)
Cc1ccc2c(c1C)NC(C(=O)O)C1CC=CC21 (stereo not drawn)	371	1.6% (inactive)	-10.5% (inactive)	77.6%	-11.4% (inactive)	114%	-0.373 (inactive)	-2.5e-05 (inactive)	0.00434 (inactive)	inactive	13.7% (inactive)	18.5% (inactive)
Clc1ccc(Cl)c(-c2nn3c(Cn4cnc5ccccc54)nnc3s2)c1	566	15.8% (inactive)	-6.5% (inactive)	102%	-91.4% (inactive)	121%	-0.446 (inactive)	-3.8e-05 (inactive)	0.00462 (inactive)	inactive	13.6% (inactive)	13.1% (inactive)
CCn1c(SCC(=O)Nc2ccc3c(c2)OCO3)nnc1-c1cnccn1	542	-3.4% (inactive)	1.7% (inactive)	89.2%	-72.2% (inactive)	118%	-0.437 (inactive)	-5.6e-05 (inactive)	0.00469 (inactive)	inactive	15.5% (inactive)	16.7% (inactive)
COc1cccc(CN2C(=O)C3(C(C#N)=C(N)OC4=C3C(=O)CCC4)c3ccccc32)c1 (stereo not drawn)	352	-0.9% (inactive)	-11.5% (inactive)	94.1%	-15.9% (inactive)	77.7%	-0.414 (inactive)	-5.5e-05 (inactive)	0.00531 (inactive)	inactive	12.7% (inactive)	14.6% (inactive)
Cc1cc(=O)c2n(Cc3ccccc3Cl)nc[n+]2[nH]1	800	6% (inactive)	3% (inactive)	97.2%	-111% (inactive)	120%	-0.397 (inactive)	-5.7e-05 (inactive)	0.00447 (inactive)	inactive	5.55% (inactive)	8.5% (inactive)
Cc1ccc2nc(/C(C#N)=N/O)[nH]c2c1	627	-1.7% (inactive)	-7.3% (inactive)	112%	-34.1% (inactive)	119%	-0.376 (inactive)	-8.1e-05 (inactive)	0.00426 (inactive)	inactive	6.84% (inactive)	6.68% (inactive)
Cc1cc(C(=O)COC(=O)c2n[nH]c3ccccc23)c(C)n1C	377	2.6% (inactive)	-0.6% (inactive)	86.6%	12.4% (inactive)	96.7%	-0.445 (inactive)	-1.8e-05 (inactive)	0.00398 (inactive)	inactive	5.43% (inactive)	-24.2% (inactive)
CCOC(=O)c1[nH]c2ccc(C)cc2c1NC(=O)CN1CCCCC1	672	13.7% (inactive)	5.6% (inactive)	93.3%	-12% (inactive)	87.9%	-0.349 (inactive)	-2.6e-05 (inactive)	0.00444 (inactive)	inactive	13.3% (inactive)	14.1% (inactive)
CC(=O)NCCc1ccc(S(=O)(=O)NCc2ccc3c(c2)OCO3)cc1	587	-12.3% (inactive)	-24.8% (inactive)	89.5%	35.7% (inactive)	82.1%	-0.356 (inactive)	-4.4e-05 (inactive)	0.00549 (inactive)	inactive	4.45% (inactive)	2.38% (inactive)
Cc1sc2nc3n(c(=O)c2c1C)NC(=O)CC3	744	-7.3% (inactive)	-15% (inactive)	66.7%	32.1% (inactive)	85%	-0.421 (inactive)	-2.9e-05 (inactive)	0.0069 (inactive)	inactive	16.2% (inactive)	12.8% (inactive)
Cc1cc(C(F)(F)F)c2c(C)nn(CCc3nn[nH]n3)c2n1	863	1.1% (inactive)	11.9% (inactive)	112%	-20% (inactive)	117%	-0.368 (inactive)	1.8e-05 (inactive)	0.00523 (inactive)	inactive	-11.3% (inactive)	-12.7% (inactive)
